The target of the first experiment is T1, Stimulator of interferon genes protein (Homo sapiens, UniProt Q86WV6). Put plainly: Activation of wild-type human STING expressed in HEK293T cells assessed as IRF3 reporter activation at 10 uM measured after 20 hrs by luciferase reporter gene assay. In kind it is cell-based.
T1 sequence (Q86WV6 whole entry): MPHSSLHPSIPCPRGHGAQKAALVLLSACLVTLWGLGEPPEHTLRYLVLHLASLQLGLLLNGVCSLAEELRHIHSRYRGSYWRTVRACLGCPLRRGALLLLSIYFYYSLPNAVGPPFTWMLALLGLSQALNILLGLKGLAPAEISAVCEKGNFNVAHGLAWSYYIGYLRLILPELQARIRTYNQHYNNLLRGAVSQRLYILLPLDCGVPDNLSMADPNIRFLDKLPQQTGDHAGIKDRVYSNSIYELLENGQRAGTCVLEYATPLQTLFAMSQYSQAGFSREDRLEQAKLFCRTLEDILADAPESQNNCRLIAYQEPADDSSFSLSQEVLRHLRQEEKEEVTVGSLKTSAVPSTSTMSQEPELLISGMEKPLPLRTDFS
Conditions: not given
In a few lines: (§1)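 HEK293T-hSTING cells carrying a secreted luciferase reporter under an IRF-inducible promoter, made by blasticidin selection and clonal selection; parental HEK293T-luciferase cells as control. 5 x 10^5 cells per well treated at a single concentration. Supernatant luciferase read after 20 h by Quanti-Luc, as % activation relative to a positive-control agonist.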
For the molecule `O=C(NCc1ccco1)c1ccc2ccn(Cc3ccccc3)c2c1`, the Activity was -1%.

Consider `CN1C(=O)C(C)(Cc2ccccc2)c2cc(C(=O)NCc3ccco3)ccc21` (stereo unspecified), for which the Activity is -1%.

Consider `O=C(NCc1ccco1)c1ccc2c(c1)N(Cc1ccccc1)C(=O)CCO2`, for which the Activity was -1%.

Take `O=C(NCc1c(F)cc(F)cc1F)c1ccc2c(c1)N(C(=O)c1c(F)cccc1Cl)CCO2`: the Activity was 26%.

Turning to `O=C(NCc1ccco1)c1ccc2c(c1)N(Cc1c(F)cccc1Cl)C(=O)C21CC1`, the Activity was determined as 6%.

With `O=C(NCc1ccco1)c1ccc2c(c1)N(Cc1c(F)cccc1Cl)C(=O)CO2`, the Activity stood at 30%.

Turning to `O=C(NCc1ccco1)c1ccc2[nH]c(=O)n(Cc3ccccc3)c(=O)c2c1`, the Activity is 0%.

Regarding `O=C(NCc1ccco1)c1ccc2[nH]c(=O)n(Cc3ccccc3Cl)c2c1`, the Activity was -1%.

For the molecule `O=C(NCc1ccco1)c1ccc2c(c1)N(Cc1ccccc1)C(=O)CS2`, the Activity amounted to 27%.

Staying with this experiment, now noted: filed as activator.
For the molecule `O=C(NCc1ccco1)c1ccc2c(c1)N(Cc1c(F)cccc1Cl)C(=O)CC2`, the Activity worked out at 105%.

For `CC1(C)C(=O)N(Cc2ccccc2F)c2cc(C(=O)NCc3ccco3)ccc21`, the Activity was determined as 73%.

`O=C(NCc1c(F)cc(F)cc1F)c1cnc2c(c1)N(Cc1cc(F)cc(F)c1)C(=O)CC2`: the Activity turned out to be 58%.

The target of another experiment is T1, Stimulator of interferon genes protein. As to the kind of experiment: Activation of wild-type human STING expressed in HEK293T cells assessed as IRF3 reporter activation at 100 uM measured after 20 hrs by luciferase reporter gene assay. It counts as cell-based.
Conditions: not given
In a few lines: as §1
Take `O=C(NCc1ccco1)c1ccc2c(c1)N(Cc1c(F)cccc1Cl)C(=O)C[S+]2[O-]` (stereo unspecified): the Activity was determined as 7%.

The next experiment shares this target. As to the kind of experiment: Activation of wild-type human STING expressed in HEK293T cells assessed as IRF3 reporter activation at 20 uM measured after 20 hrs by luciferase reporter gene assay. It counts as cell-based. Conditions: filed as activator. In a few lines:
as §1
(In general: Reporter assays use an easily measured gene product as a stand-in for the process of interest.)
On to `CC1(O)C(=O)N(Cc2c(F)cccc2Cl)c2cc(C(=O)NCc3c(F)cc(F)cc3F)ccc21` (racemic), for which the Activity was 67%.

A further experiment has the same target. Put plainly: Activation of wild-type human STING expressed in HEK293T cells assessed as IRF3 reporter activation at 50 uM measured after 20 hrs by luciferase reporter gene assay. It counts as cell-based.
Conditions: not given
A digest of the protocol:
as §1
Consider `O=C(NCc1ccco1)c1ccc2c(c1)N(Cc1ccccc1F)C(=O)C2=O`, for which the Activity came out at 0%.

For the next experiment the target is unchanged. As to the kind of experiment: Activation of wild-type human STING expressed in HEK293T cells assessed as IRF3 reporter activation at 1 uM measured after 20 hrs by luciferase reporter gene assay. It counts as cell-based.
Conditions: not given
A digest of the protocol:
as §1
As to `CC1Oc2ncc(C(=O)NCc3c(F)cc(F)cc3F)cc2N(Cc2cc(F)cc(F)c2)C1=O` (racemic), the Activity stood at 6%.

With `O=C(NCc1c(F)cc(F)cc1F)c1ccc2c(n1)N(Cc1cc(F)cc(F)c1)C(=O)CC2`, the Activity was 5%.

For `O=C(NCc1c(F)cc(F)cc1F)c1cnc2c(c1)N(Cc1cc(F)cc(F)c1)C(=O)CO2`, the Activity came out at 3%.

In the case of `COC1(C)C(=O)N(Cc2c(F)cccc2Cl)c2cc(C(=O)NCc3c(F)cc(F)cc3F)ccc21` (racemic), the Activity came out at 20%.

Staying with this experiment, now noted: filed as activator.
As for `CC1Cc2ccc(C(=O)NCc3c(F)cc(F)cc3F)cc2N(Cc2cc(F)cc(F)c2)S1(=O)=O` (racemic), the Activity was 40%.

Regarding `CC1Cc2ccc(C(=O)NCc3c(F)cc(F)cc3F)cc2N(Cc2c(F)cccc2Cl)C1=O` (racemic), the Activity stood at 92%.

`CC1(C)C(=O)N(Cc2ccccc2F)c2cc(C(=O)NCc3c(F)cc(F)cc3F)ccc21`: the Activity came to 116%.

Regarding `CC1Oc2ccc(C(=O)NCc3c(F)cc(F)cc3F)cc2N(Cc2cc(F)cc(F)c2)C1=O` (racemic), the Activity came out at 95%.

Take `CC1(C)CC(=O)N(Cc2cc(F)cc(F)c2)c2cc(C(=O)NCc3c(F)cc(F)cc3F)ccc21`: the Activity turned out to be 102%.

As to `CC1(C#N)C(=O)N(Cc2c(F)cccc2Cl)c2cc(C(=O)NCc3c(F)cc(F)cc3F)ccc21` (racemic), the Activity turned out to be 102%.

On to `O=C(NCc1c(F)cc(F)cc1F)c1ccc2c(c1)N(Cc1c(F)cccc1Cl)C(=O)CC2`, for which the Activity was 107%.

The values above are taken from ChEMBL document CHEMBL4732051, “The discovery of potent small molecule activators of human STING” (Eur J Med Chem, 2021).
